# Experimental data taken from ChEMBL document CHEMBL2177098, “Synthesis and evaluation of novel ¹⁸F labeled 2-pyridinylbenzoxazole and 2-pyridinylbenzothiazole derivatives as ligands for positron emission tomography (PET) imaging of β-amyloid plaques” (J Med Chem, 2012).
# Key:
# Kidney [1] = assay: Drug uptake in ICR mouse kidney at 370 kBq/100 ul, iv at 60 mins by gamma-counting analysis; assay type: ADME, organism-based; details: in vivo, 1 h
# How it was run: (§1)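 Male ICR mice (5 weeks, about 20 g) got 18F tracer in saline (370 KBq per 100 μL) via tail vein; n = 5 per time point, killed at 2, 10, 30, 60 min. Organs weighed and γ-counted; percent dose per gram wet tissue from comparison with diluted injectate aliquots.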
# Spleen [2] = assay: Drug uptake in ICR mouse spleen at 370 kBq/100 ul, iv at 30 mins by gamma-counting analysis; assay type: ADME, organism-based; details: in vivo, 0.5 h; how it was run: as §1
# Bone [3] = assay: Drug uptake in ICR mouse bone at 370 kBq/100 ul, iv at 10 mins by gamma-counting analysis; assay type: ADME, organism-based, Bone element; details: in vivo; how it was run: as §1
# Brain [4] = assay: Ratio of drug uptake in brain at 2 mins to drug uptake in brain at 60 mins in ICR mouse at 370 KBq/100 ul, iv; assay type: ADME, organism-based; details: in vivo
# How it was run: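 Normal male ICR mice (5 weeks, about 20 g) received the ¹⁸F tracer in saline (370 KBq per 100 μL) by tail-vein injection. Groups of n = 5 were killed at 2, 10, 30 and 60 min. Organs were removed, weighed and γ-counted against diluted aliquots of the injectate, giving % dose per gram. Stomach and intestine were expressed per organ. The brain ratio is 2 min/60 min uptake. Values are mean ± SD.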
# Blood [5] = assay: Drug uptake in ICR mouse blood at 370 kBq/100 ul, iv at 2 mins by gamma-counting analysis; assay type: ADME, organism-based; details: in vivo; how it was run: as §1
# Bone [6] = assay: Drug uptake in ICR mouse bone at 370 kBq/100 ul, iv at 2 mins by gamma-counting analysis; assay type: ADME, organism-based, Bone element; details: in vivo; how it was run: as §1
# Liver [7] = assay: Drug uptake in ICR mouse liver at 370 kBq/100 ul, iv at 2 mins by gamma-counting analysis; assay type: ADME, organism-based; details: in vivo; how it was run: as §1
# Blood [8] = assay: Drug uptake in ICR mouse blood at 370 kBq/100 ul, iv at 60 mins by gamma-counting analysis; assay type: ADME, organism-based; details: in vivo, 1 h; how it was run: as §1
# Heart [9] = assay: Drug uptake in ICR mouse heart at 370 kBq/100 ul, iv at 60 mins by gamma-counting analysis; assay type: ADME, organism-based; details: in vivo, 1 h; how it was run: as §1
# Bone [10] = assay: Drug uptake in ICR mouse bone at 370 kBq/100 ul, iv at 60 mins by gamma-counting analysis; assay type: ADME, organism-based, Bone element; details: in vivo, 1 h; how it was run: as §1
# Blood [11] = assay: Drug uptake in ICR mouse blood at 370 kBq/100 ul, iv at 10 mins by gamma-counting analysis; assay type: ADME, organism-based; details: in vivo; how it was run: as §1
# Lung [12] = assay: Drug uptake in ICR mouse lung at 370 kBq/100 ul, iv at 2 mins by gamma-counting analysis; assay type: ADME, organism-based; details: in vivo; how it was run: as §1
# Stomach [13] = assay: Drug uptake in ICR mouse stomach assessed per organ at 370 kBq/100 ul, iv at 10 mins by gamma-counting analysis; assay type: ADME, organism-based; details: in vivo
# How it was run: (§2)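 Male ICR mice (5 weeks, about 20 g) got 18F tracer in saline (370 KBq per 100 μL) via tail vein; n = 5 per time point, killed at 2, 10, 30, 60 min. Organs removed and γ-counted against diluted injectate; expressed as % injected dose per organ.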
# Kidney [14] = assay: Drug uptake in ICR mouse kidney at 370 kBq/100 ul, iv at 30 mins by gamma-counting analysis; assay type: ADME, organism-based; details: in vivo, 0.5 h; how it was run: as §1
# Brain [15] = assay: Drug uptake in ICR mouse brain at 370 kBq/100 ul, iv at 2 mins by gamma-counting analysis; assay type: ADME, organism-based; details: in vivo; how it was run: as §1
# Lung [16] = assay: Drug uptake in ICR mouse lung at 370 kBq/100 ul, iv at 10 mins by gamma-counting analysis; assay type: ADME, organism-based; details: in vivo; how it was run: as §1
# Stomach [17] = assay: Drug uptake in ICR mouse stomach assessed per organ at 370 kBq/100 ul, iv at 2 mins by gamma-counting analysis; assay type: ADME, organism-based; details: in vivo; how it was run: as §2
# Liver [18] = assay: Drug uptake in ICR mouse liver at 370 kBq/100 ul, iv at 60 mins by gamma-counting analysis; assay type: ADME, organism-based; details: in vivo, 1 h; how it was run: as §1
# Liver [19] = assay: Drug uptake in ICR mouse liver at 370 kBq/100 ul, iv at 30 mins by gamma-counting analysis; assay type: ADME, organism-based; details: in vivo, 0.5 h; how it was run: as §1
# Intestine = assay: Drug uptake in ICR mouse intestine assessed per organ at 370 kBq/100 ul, iv at 30 mins by gamma-counting analysis; assay type: ADME, organism-based; details: in vivo, 0.5 h; how it was run: as §2
# Spleen [20] = assay: Drug uptake in ICR mouse spleen at 370 kBq/100 ul, iv at 2 mins by gamma-counting analysis; assay type: ADME, organism-based; details: in vivo; how it was run: as §1
# Heart [21] = assay: Drug uptake in ICR mouse heart at 370 kBq/100 ul, iv at 30 mins by gamma-counting analysis; assay type: ADME, organism-based; details: in vivo, 0.5 h; how it was run: as §1
# Kidney [22] = assay: Drug uptake in ICR mouse kidney at 370 kBq/100 ul, iv at 2 mins by gamma-counting analysis; assay type: ADME, organism-based; details: in vivo; how it was run: as §1
compound,measurement,setting,value
CNc1ccc(-c2nc3cc(OCCOCCOCC[18F])ccc3o2)cn1,Drug uptake,Kidney [1],2.54 % ID/g
same,Drug uptake,Spleen [2],2.18 % ID/g
same,Drug uptake,Bone [3],1.92 % ID/g
same,Ratio,Brain [4],2.28
same,Drug uptake,Blood [5],5.07 % ID/g
same,Drug uptake,Bone [6],1.75 % ID/g
same,Drug uptake,Liver [7],14.22 % ID/g
same,Drug uptake,Blood [8],2.74 % ID/g
same,Drug uptake,Heart [9],2.5 % ID/g
same,Drug uptake,Bone [10],3.93 % ID/g
same,Drug uptake,Blood [11],3.04 % ID/g
same,Drug uptake,Lung [12],5.3 % ID/g
same,Drug uptake,Stomach [13],12.32 %ID
same,Drug uptake,Kidney [14],3.73 % ID/g
same,Drug uptake,Brain [15],4.05 % ID/g
same,Drug uptake,Lung [16],3.15 % ID/g
same,Drug uptake,Stomach [17],5.08 %ID
same,Drug uptake,Liver [18],4.21 % ID/g
same,Drug uptake,Liver [19],6.47 % ID/g
same,Drug uptake,Intestine,28.65 %ID
same,Drug uptake,Spleen [20],4.13 % ID/g
same,Drug uptake,Heart [21],3.16 % ID/g
same,Drug uptake,Kidney [22],8.51 % ID/g
